Assay results from ChEMBL document CHEMBL1133124, “N(2)-Aroylanthranilamide inhibitors of human factor Xa” (J Med Chem, 2000).

target: Coagulation factor X (Homo sapiens) (UniProt P00742); experiment: Binding affinity for coagulation factor X as apparent association constant (Kass) derived from protease inhibition kinetics.
Summary of the method: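 Human fXa, 3.2 nM final, in tris/NaCl buffer pH 7.4 with HSA; inhibitor added in MeOH, then chromogenic substrate (0.3 mM stock in water) to start hydrolysis; rates read at 405 nm. Four to eight inhibitor concentrations, n = 3 each.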

Chain of Coagulation factor X (Homo sapiens) (P00742 41-179 limits assumed): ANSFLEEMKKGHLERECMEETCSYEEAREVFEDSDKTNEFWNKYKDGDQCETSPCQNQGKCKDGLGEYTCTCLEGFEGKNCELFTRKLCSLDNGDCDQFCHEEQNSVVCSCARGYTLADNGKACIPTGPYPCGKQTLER
Chain of Coagulation factor X (Homo sapiens) (P00742 235-488 limits assumed): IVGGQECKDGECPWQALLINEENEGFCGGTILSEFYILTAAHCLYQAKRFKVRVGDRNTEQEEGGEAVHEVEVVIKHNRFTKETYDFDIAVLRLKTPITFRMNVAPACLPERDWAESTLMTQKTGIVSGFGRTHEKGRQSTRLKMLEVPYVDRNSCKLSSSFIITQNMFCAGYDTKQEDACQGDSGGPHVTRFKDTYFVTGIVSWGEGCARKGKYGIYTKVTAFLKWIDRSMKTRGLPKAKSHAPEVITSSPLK

| Compound | K ass |
| --- | --- |
| COc1ccc(NC(=O)c2ccccc2NC(=O)c2ccc(N(C)C)cc2)cc1 | 2.01e+07 l M-1 |
| COc1ccc(NC(=O)c2ccccc2NC(=O)c2ccc(C(C)(C)C)cc2)cc1 | 4.7e+06 l M-1 |
| CCOc1ccc(C(=O)Nc2ccccc2C(=O)Nc2ccc(OC)cc2)cc1 | 1e+06 l M-1 |
| COc1ccc(NC(=O)c2cc([N+](=O)[O-])ccc2NC(=O)c2ccc(C(C)(C)C)cc2)cc1 | 2.1e+06 l M-1 |
| COc1ccc(NC(=O)c2ccccc2NC(=O)c2ccc(C(C)(C)O)cc2)cc1 | 480000 l M-1 |
| COc1ccc(NC(=O)c2ccc(NC(C)=O)cc2NC(=O)c2ccc(C(C)(C)C)cc2)cc1 | 2.2e+06 l M-1 |
| COc1ccc(NC(=O)c2cc(NS(=O)(=O)c3ccccc3)ccc2NC(=O)c2ccc(C(C)(C)C)cc2)cc1 | 4.9e+06 l M-1 |
| COc1ccc(NC(=O)c2ccc(NS(C)(=O)=O)cc2NC(=O)c2ccc(C(C)(C)C)cc2)cc1 | 3.9e+06 l M-1 |
| COc1ccc(CCc2ccccc2NC(=O)c2ccc(OC)cc2)cc1 | < 1000 l M-1 |
| CC(C)(C)c1ccc(C(=O)Nc2ccccc2C(=O)Nc2ccc(C(F)(F)F)cc2)cc1 | 1000 l M-1 |
| CC(C)(C)c1ccc(C(=O)Nc2ccccc2C(=O)Nc2ccc(Br)cc2)cc1 | 220000 l M-1 |
| COc1ccc(NC(=O)c2ccccc2NC(=O)c2ccc(C(C)=O)cc2)cc1 | 450000 l M-1 |
| COc1ccc(NC(=O)c2ccccc2NC(=O)c2cccc(N(C)C)c2)cc1 | 90000 l M-1 |
| COc1ccc(NC(=O)c2ccc([N+](=O)[O-])cc2NC(=O)c2ccc(C(C)(C)C)cc2)cc1 | 80000 l M-1 |
| COc1ccc(NC(=O)c2ccccc2NC(=O)c2ccc(Cl)c(Cl)c2)cc1 | 10000 l M-1 |
| COc1ccc(NC(=O)c2ccccc2NC(=O)c2ccc(C(C)O)cc2)cc1 (centres undefined) | 400000 l M-1 |
| COc1ccc(NC(=O)c2cc(NS(C)(=O)=O)ccc2NC(=O)c2ccc(C(C)(C)C)cc2)cc1 | 1.35e+07 l M-1 |
| CC(C)(C)c1ccc(C(=O)Nc2ccccc2C(=O)Nc2ccc(OC(F)(F)F)cc2)cc1 | < 1000 l M-1 |
| COc1ccc(/C=C/c2ccccc2NC(=O)c2ccc(OC)cc2)cc1 | 30000 l M-1 |
| COc1ccc(NC(=O)c2ccccc2NC(=O)c2cccc(C)c2)cc1 | 30000 l M-1 |
| COc1ccc(NC(=O)c2ccc(N)cc2NC(=O)c2ccc(C(C)(C)C)cc2)cc1 | 6.3e+06 l M-1 |
| Cc1ccc(NC(=O)c2ccccc2NC(=O)c2ccc(C(C)(C)C)cc2)cc1 | 3.4e+06 l M-1 |
| COc1ccc(NC(=O)c2ccccc2NC(=O)c2ccc(C(N)=O)cc2)cc1 | 1.12e+06 l M-1 |
| COc1ccc(NC(=O)c2ccc(NS(=O)(=O)c3ccccc3)cc2NC(=O)c2ccc(C(C)(C)C)cc2)cc1 | 620000 l M-1 |
| COc1ccc(NC(=O)c2ccc(NC(=O)CCC(=O)O)cc2NC(=O)c2ccc(N(C)C)cc2)cc1 | 9.6e+06 l M-1 |

| Compound | K ass |
| --- | --- |
| CCc1ccc(NC(=O)c2ccccc2NC(=O)c2ccc(C(C)(C)C)cc2)cc1 | 1000 l M-1 |
| COc1ccc(NC(=O)c2ccc(NC(=O)CCC(=O)O)cc2NC(=O)c2ccc(C(C)(C)C)cc2)cc1 | 9.6e+06 l M-1 |
| COc1ccc(NC(=O)c2cc(NC(C)=O)ccc2NC(=O)c2ccc(C(C)(C)C)cc2)cc1 | 40000 l M-1 |
| COc1ccc(NC(=O)c2ccccc2NC(=O)c2cccc(Cl)c2)cc1 | 30000 l M-1 |
| CC(C)(C)c1ccc(C(=O)Nc2ccccc2C(=O)Nc2ccccc2)cc1 | 460000 l M-1 |
| COc1ccc(NC(=O)c2ccc(NS(C)(=O)=O)cc2NC(=O)c2ccc(N(C)C)cc2)cc1 | 8e+06 l M-1 |
| COc1ccc(OCc2ccccc2NC(=O)c2ccc(OC)cc2)cc1 | 30000 l M-1 |
| CC(C)(C)c1ccc(C(=O)Nc2ccccc2C(=O)Nc2ccc(F)cc2)cc1 | 110000 l M-1 |
| COc1ccc(NC(=O)c2cc(N)ccc2NC(=O)c2ccc(C(C)(C)C)cc2)cc1 | 2.5e+06 l M-1 |
| COc1ccc(C(=O)Nc2ccccc2NC(=O)c2ccc(OC)cc2)cc1 | 1.3e+06 l M-1 |
| COc1ccc(C(=O)Nc2ccccc2C(=O)Nc2ccc(C(C)(C)C)cc2)cc1 | 30000 l M-1 |
| COc1ccc(NC(=O)c2ccccc2C(=O)Nc2ccc(OC)cc2)cc1 | 70000 l M-1 |
| COc1ccc(NC(=O)c2cc(NC(=O)CCC(=O)O)ccc2NC(=O)c2ccc(N(C)C)cc2)cc1 | 400000 l M-1 |
| COc1ccc(NC(=O)c2cc(NC(=O)CCC(=O)O)ccc2NC(=O)c2ccc(C(C)(C)C)cc2)cc1 | 150000 l M-1 |
| CC(C)(C)c1ccc(C(=O)Nc2ccccc2C(=O)Nc2ccc(Cl)cc2)cc1 | 490000 l M-1 |
| COc1ccc(NC(=O)c2ccc(N)cc2NC(=O)c2ccc(N(C)C)cc2)cc1 | 2.27e+07 l M-1 |
| COc1ccc(NC(=O)c2ccccc2NC(=O)c2ccc(C(C)C)cc2)cc1 | 7e+06 l M-1 |
| COc1ccc(NC(=O)c2cc(NS(C)(=O)=O)ccc2NC(=O)c2ccc(N(C)C)cc2)cc1 | 5.79e+07 l M-1 |
| COc1ccc(NC(=O)c2ccccc2NC(=O)c2ccc(C(F)(F)F)cc2)cc1 | 90000 l M-1 |
| COc1ccc(NC(=O)c2cc(N)ccc2NC(=O)c2ccc(N(C)C)cc2)cc1 | 7e+06 l M-1 |
| COc1ccc(NC(=O)c2ccccc2NC(=O)c2ccc(C)cc2)cc1 | 1.8e+06 l M-1 |
| COc1ccc(NC(=O)c2ccccc2NC(=O)c2ccc(OC)cc2)cc1 | 1.2e+06 l M-1 |
| COc1ccc(C(=O)Nc2ccccc2NC(=O)c2ccc(N(C)C)cc2)cc1 | 1.87e+07 l M-1 |
| COc1ccc(NC(=O)c2ccccc2NC(=O)c2ccc(Cl)cc2)cc1 | 270000 l M-1 |
